Molecules are shown by their SMILES.

This is an account of results in PMC8518816 (Chemmedchem, 2021).

Assay [1] concerns C2 C12 myotubes. Description: Glucose uptake. Type of assay: cell-based, Mouse. The conditions noted are these: 2 μM, 90 min, 2-NBDG 0.1 mM. Summed up:
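Mouse C2C12 myoblasts grown in DMEM with 10 % heat-inactivated FBS and penicillin/streptomycin (37 °C, 5 % CO2), then differentiated in DMEM with 2 % horse serum, changed every 48 h. Test compound at 2 μM for 90 min (insulin 10 nM, 30 min as positive control), then 0.1 mM 2-NBDG for 30 min. Washed three times with cold PBS. Intracellular fluorescence minus no-2-NBDG autofluorescence, corrected for BCA protein, relative to vehicle; 5 independent experiments, mean ± S.E.M.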

The target of assay [2] is T1, PTP1B (Homo sapiens, UniProt P18031).
T1 sequence (P18031 1-322 limits assumed): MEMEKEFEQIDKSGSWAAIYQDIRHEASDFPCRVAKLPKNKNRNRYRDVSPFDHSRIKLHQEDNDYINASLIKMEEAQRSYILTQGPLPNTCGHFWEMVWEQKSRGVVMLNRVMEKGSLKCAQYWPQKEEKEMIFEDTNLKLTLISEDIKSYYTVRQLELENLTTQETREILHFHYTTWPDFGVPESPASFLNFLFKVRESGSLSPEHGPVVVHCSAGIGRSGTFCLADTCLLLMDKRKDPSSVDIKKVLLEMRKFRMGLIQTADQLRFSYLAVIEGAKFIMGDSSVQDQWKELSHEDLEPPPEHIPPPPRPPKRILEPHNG
Description: PTP1B enzyme inhibition. Type of assay: biochemical. Particulars: for inhibition at 1 µM: read-out: % Inhib. PTP1B @ 1 μM. Summed up: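 Recombinant 322-amino-acid PTP1B preincubated with test compound; pNPP substrate then added and hydrolysis followed as absorbance increase at 405 nm. IC50 fitted from increasing compound concentrations, each point in duplicate. Percent inhibition also taken at 1 μM.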

The target of assay [3] is T2, TCPTP (Homo sapiens, UniProt P17706).
T2 sequence (P17706 1-341 limits assumed): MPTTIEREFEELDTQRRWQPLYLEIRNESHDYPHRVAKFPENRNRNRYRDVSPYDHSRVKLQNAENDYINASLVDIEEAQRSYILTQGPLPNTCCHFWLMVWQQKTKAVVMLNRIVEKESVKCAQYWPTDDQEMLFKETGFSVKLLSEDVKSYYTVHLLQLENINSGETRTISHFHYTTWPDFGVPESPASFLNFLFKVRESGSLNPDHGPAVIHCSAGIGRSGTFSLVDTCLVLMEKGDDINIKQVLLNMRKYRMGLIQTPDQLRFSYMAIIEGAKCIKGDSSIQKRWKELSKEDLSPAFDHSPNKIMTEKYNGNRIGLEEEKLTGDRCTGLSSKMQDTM
Description: TCPTP enzyme inhibition. The class given is biochemical. The conditions noted are these: read-out: % Inhib. TCPTP @ 1 μM. Summed up: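 Selectivity counter-screen using recombinant 341-amino-acid TCPTP mixed with test compound at 1 μM. Substrate pNPP added, and hydrolysis read as absorbance increase at 405 nm. Each point run in duplicate; output is percent inhibition.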

Setting [4] is: IC50±SD, soluble 322 amino acids PTP1B, pNPP substrate.
Where [5] appears, read: pIC50, soluble 322 amino acids PTP1B.

Turning to `Cc1nc2ccccc2n2cnnc12` [Compound 3, 4‐Methyl[1,2,4]triazolo[4,3‐a]quinoxaline], in assay [1], the “increase of glucose uptake with respect to control cells” value was about 30%. Also, the “SI (selectivity index, percentage inhibition ratio PTP1B/TCPTP at 1 μM)” value in assay [2] came out at 1.27. Further, the IC50 (commonly the concentration that gives 50% inhibition) was 790 ± 10 nM in assay [2] (setting [4]) and 794 nM in assay [2] (setting [5]). For the same compound, the inhibition at 1 µM in assay [2] stood at 70%; in assay [3], 55%.

In the case of `Cc1nc2ccccc2n2ccnc12` [Compound 2, 4‐Methylimidazo[1,2‐a]quinoxaline], the “increase of glucose uptake with respect to control cells” value in assay [1] is listed as 15%. The “SI (selectivity index, percentage inhibition ratio PTP1B/TCPTP at 1 μM)” value in assay [2] is given as 1.97. Also, the values for the IC50 in assay [2] (setting [4]) and in assay [2] (setting [5]) were 460 ± 40 nM and 468 nM, respectively. Moreover, the results for the inhibition at 1 µM in assay [2] and in assay [3] were 87% and 44%, respectively.

With `c1ccc2c(c1)ncc1nnnn12` [Compound 9, Tetrazolo[1,5‐a]quinoxaline], the “SI (selectivity index, percentage inhibition ratio PTP1B/TCPTP at 1 μM)” value in assay [2] was 1.17. For the same compound, the half-inhibitory concentration (IC50) is 620 ± 200 nM in assay [2] (setting [4]) and 631 nM in assay [2] (setting [5]). The inhibition at 1 µM in assay [2] was determined as 80%; in assay [3], 68%.

Take `CC1Nc2ccccc2-n2nnnc21` (stereo not shown) [Compound 10, 4‐Methyl‐4,5‐dihydrotetrazolo[1,5‐a]quinoxaline]: the IC50 in assay [2] (setting [4]) is 2170 ± 80 nM; in assay [2] (setting [5]), 2190 nM. The inhibition at 1 µM in assay [2] came out at 37%; in assay [3], 35%.

Regarding `Cc1nc2ccccc2n2cccc12` [Compound 1, 4‐methylpyrrolo[1,2‐a]quinoxaline], the “SI (selectivity index, percentage inhibition ratio PTP1B/TCPTP at 1 μM)” value in assay [2] worked out at 0.94. Further, the results for the inhibition at 1 µM in assay [2] and in assay [3] were 51% and 54%, respectively.

In the case of `Cc1nc2ccccc2n2nnnc12` [Compound 4, 4‐Methyltetrazolo[1,5‐a]quinoxaline], the IC50 is 1480 ± 70 nM in assay [2] (setting [4]) and 1510 nM in assay [2] (setting [5]). The results for the inhibition at 1 µM in assay [2] and in assay [3] were 46% and 50%, respectively.
